The source of these data is article PMC11956031 (RSC Medicinal Chemistry, 2025).

Experiment [1] relates to C13* cancer cells (ovarian, resistant to cisplatin). Put plainly: MTT cytotoxicity, cisplatin-resistant C13* cells, 72 h. In kind it is cell-based, human. The method in brief: (§1)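 Cells kept in log phase at 37 °C, 5% CO2, 10% FCS, 2 mM L-glutamine; RPMI-1640 for HCT-15, PSN-1, NTERA-2, 2008 and C13*; DMEM for MDA-MB-231 and HEK293; F-12 HAM's for CHO. C13* selected from 2008 with low-dose cisplatin. 72 h exposure, 0.5% final DMSO. IC50 at 570 nm vs untreated by 4-PL. RF = C13*/2008 IC50; panel average of IC50s.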

The subject of experiment [2] is MDA-MB-231 (breast) cancer cells. Put plainly: MTT cytotoxicity, MDA-MB-231 cells, 72 h. It is filed as cell-based, human. The note with it: read-out: IC50 MDA-MB-231, 72 h incubation. The essentials:
as §1

For experiment [3], the system named is NTERA-2 (embryonal) cancer cells. Put plainly: MTT cytotoxicity, NTERA-2 cells, 72 h. In kind it is cell-based, human. The note with it: read-out: IC50 NTERA-2, 72 h incubation. The method in brief: as §1
Experiment [4] relates to NTERA-2 cancer cell spheroids. The experiment can be described thus: 3D spheroids APH assay, NTERA-2. It is filed as cell-based, human. To be noted: read-out: IC50 3D spheroids NTERA-2, 72 h incubation. The essentials: (§2)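 2.5 × 10^3 2008 or NTERA-2 cells per well grown as spheroids in phenol red-free F-12 HAM's with 10% FCS and 20% methyl cellulose stock. Treated 72 h; DMSO stocks, 0.5% final DMSO; cisplatin from 0.9% NaCl. Viability by modified acid phosphatase assay. IC50 from 405 nm absorbance vs untreated, 4-PL fit.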

The subject of experiment [5] is PSN-1 (pancreatic) cancer cells. The experiment can be described thus: MTT cytotoxicity, PSN-1 cells, 72 h. In kind it is cell-based, human. To be noted: read-out: IC50 PSN-1, 72 h incubation. The method in brief:
as §1

Experiment [6] deals with 2008 cancer cell spheroids. Put plainly: 3D spheroids APH assay, 2008. It is filed as cell-based, human. The note with it: read-out: IC50 3D spheroids 2008, 72 h incubation. The method in brief:
as §2

Experiment [7] deals with HCT-15 (colorectal) cancer cells. Put plainly: MTT cytotoxicity, HCT-15 cells, 72 h. To be noted: read-out: IC50 HCT-15, 72 h incubation. It is filed as cell-based, human. The essentials: as §1
The test system of experiment [8] is 2008 (ovarian) cancer cells. Put plainly: MTT cytotoxicity, 2008 cells, 72 h. It is filed as cell-based, human. To be noted: read-out: IC50 2008, 72 h incubation. The essentials:
as §1

For experiment [9], the system named is human embryonic kidney (HEK-293) cells. The experiment can be described thus: MTT cytotoxicity, non-tumor HEK-293 cells. It is filed as cell-based. The note with it: read-out: IC50 HEK-293, 72 h incubation. The method in brief: as §1
The subject of experiment [10] is Chinese hamster ovary (CHO) cells. Put plainly: MTT cytotoxicity, non-tumor CHO cells. It is filed as cell-based. To be noted: read-out: IC50 CHO, 72 h incubation. The method in brief:
as §1

Consider `N.N.[Cl][Pt][Cl]` [Cisplatin, cisplatin], for which the “resistance factor (RF)” value in [1] (in brackets, ratio IC50 resistant C13* / sensitive 2008 cells) was found to be 11.7. The IC50 (as a rule, the concentration that gives 50% inhibition) in experiment [1] (read-out: IC50 C13*, 72 h incubation, MTT, cisplatin-resistant cells) turned out to be 25 ± 2 µM; in experiment [2], 22 ± 4 µM; in experiment [3] it was 15 ± 3 µM; in experiment [4], 50 ± 5 µM; in experiment [5] it was 12 ± 3 µM; in [6] it was 13.9 ± 0.8 µM. Besides, the 50% inhibitory concentration (IC50) in experiment [7] was 14 ± 2 µM; in experiment [8], 2 ± 1 µM; in experiment [9], 14 ± 3 µM; in experiment [10] it was 29 ± 3 µM.
